In ChEMBL document CHEMBL4196069 (Eur J Med Chem, 2018):

How the values were obtained:
HL-60 = experiment: Antiproliferative activity against human HL60 cells after 72 hrs by MTT assay; assay type: functional, cell-based; settings: HL-60, 72 h
Procedure, shortened: (§1)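 Cells pre-incubated 24 h at 37 °C in humidified 5% CO2, then exposed to compounds for 72 h. MTT (5 mg/mL) was added for 4 h, formazan was dissolved in DMSO, and OD was read at 570 nm. Vehicle control was 0.1% DMSO. IC50 was calculated from inhibition ratios as the mean ± SD of three independent experiments.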

L02 = experiment: Antiproliferative activity against human LO2 cells after 72 hrs by MTT assay; assay type: cell-based; settings: L02, 72 h; procedure, shortened: as §1
Bel-7402 = experiment: Antiproliferative activity against human Bel7402 cells after 72 hrs by MTT assay; assay type: functional, cell-based; settings: Bel-7402, 72 h; procedure, shortened: as §1
Bel7402/5-FU = experiment: Antiproliferative activity against human Bel7402/5-FU cells after 72 hrs by MTT assay; assay type: functional, cell-based; procedure, shortened: as §1
PC-3 = experiment: Antiproliferative activity against human PC3 cells after 72 hrs by MTT assay; assay type: functional, cell-based; settings: PC-3, 72 h; procedure, shortened: as §1
[1] = Selectivity index, ratio of IC50 for human LO2 cells to IC50 for human Bel7402 cells; assay type: toxicity; settings: LO2 cells versus Bel7402 cells, read-out: Ratio IC50
Procedure, shortened: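 Selectivity index = IC50(L-O2)/IC50(Bel-7402), both IC50s from the 72 h MTT assay (mean of three independent experiments).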

In the case of `C[C@H]1CCC/C=C/[C@@H]2C[C@H](O)C[C@H]2[C@H](O)/C=C/C(=O)O1` [BREFELDIN A], the IC50 (HL-60) is reported as 0.025 µM, the IC50 (L02) is reported as < 0.001 µM and the IC50 (Bel-7402) is reported as 0.024 µM. The IC50 (Bel7402/5-FU) was 0.82 µM.
In the case of `COC(=O)[C@H](Cc1ccc(N(CCCl)CCCl)cc1)NC(=O)CCC(=O)O[C@@H]1C[C@@H]2[C@H](/C=C/CCC[C@H](C)OC(=O)/C=C/[C@H]2OC(=O)CCC(=O)N[C@@H](Cc2ccc(N(CCCl)CCCl)cc2)C(=O)OC)C1`, the IC50 (PC-3) is reported as 32.5 µM, the IC50 (HL-60) is reported as 9.37 µM and the IC50 (L02) is reported as 29.9 µM. For the same molecule, the IC50 (Bel-7402) was 4.85 µM, the IC50 (Bel7402/5-FU) was 7.47 µM and the selectivity ratio [1] was 6.2.
Work on `C[C@H]1CCC/C=C/[C@@H]2C[C@H](OC(=O)CCCc3ccc(N(CCCl)CCCl)cc3)C[C@H]2[C@H](O)/C=C/C(=O)O1` yielded an IC50 (PC-3) of 6.84 µM, an IC50 (HL-60) of 34.7 µM and an IC50 (L02) of 15.5 µM. For the same molecule, the IC50 (Bel-7402) was 4.86 µM, the IC50 (Bel7402/5-FU) was 13.8 µM and the selectivity ratio [1] was 3.2.
In the case of `O=c1[nH]cc(F)c(=O)[nH]1` [FLUOROURACIL], the IC50 (PC-3) is reported as 23.9 µM, the IC50 (HL-60) is reported as 2.37 µM and the IC50 (Bel-7402) is reported as 18.5 µM. For the same molecule, the IC50 (Bel7402/5-FU) was > 80 µM.
`C[C@H]1CCC/C=C/[C@@H]2C[C@H](OC(=O)c3ccc(N(CCCl)CCCl)cc3)C[C@H]2[C@H](O)/C=C/C(=O)O1` gave an IC50 (PC-3) of 10.6 µM, an IC50 (HL-60) of 8.25 µM and an IC50 (L02) of 9.51 µM. For the same molecule, the IC50 (Bel-7402) was 1.45 µM, the IC50 (Bel7402/5-FU) was 4.05 µM and the selectivity ratio [1] was 6.6.
`C[C@H]1CCC/C=C/[C@@H]2C[C@H](O)C[C@H]2[C@H](OC(=O)CCCc2ccc(N(CCCl)CCCl)cc2)/C=C/C(=O)O1` gave an IC50 (PC-3) of 1.37 µM, an IC50 (HL-60) of 12.6 µM and an IC50 (L02) of 29.6 µM. It also gave an IC50 (Bel-7402) of 1.93 µM, an IC50 (Bel7402/5-FU) of 8.35 µM and a selectivity ratio [1] of 15.3.
Molecule `COC(=O)[C@H](Cc1ccc(N(CCCl)CCCl)cc1)NC(=O)CCC(=O)O[C@@H]1/C=C/C(=O)O[C@@H](C)CCC/C=C/[C@@H]2C[C@H](O)C[C@H]21` has an IC50 (PC-3) of 14.5 µM, an IC50 (HL-60) of 1.52 µM and an IC50 (L02) of 5.16 µM. For the same molecule, the IC50 (Bel-7402) was 1.37 µM, the IC50 (Bel7402/5-FU) was 4.6 µM and the selectivity ratio [1] was 3.8.
With `O=C(O)CCCc1ccc(N(CCCl)CCCl)cc1` [CHLORAMBUCIL] the IC50 (PC-3) was 40.4 µM, the IC50 (HL-60) was 11.6 µM and the IC50 (L02) was > 80 µM. The IC50 (Bel-7402) was > 80 µM and the IC50 (Bel7402/5-FU) was > 80 µM.
With `COC(=O)[C@H](Cc1ccc(N(CCCl)CCCl)cc1)NC(=O)CCC(=O)O[C@@H]1C[C@H]2[C@H](O)/C=C/C(=O)O[C@@H](C)CCC/C=C/[C@@H]2C1` the IC50 (PC-3) was 17.6 µM, the IC50 (HL-60) was 14.4 µM and the IC50 (L02) was 4.57 µM. The IC50 (Bel-7402) was 1.49 µM, the IC50 (Bel7402/5-FU) was 3.05 µM and the selectivity ratio [1] was 3.1.
Work on `C[C@H]1CCC/C=C/[C@@H]2C[C@H](OC(=O)c3ccc(N(CCCl)CCCl)cc3)C[C@H]2[C@H](OC(=O)c2ccc(N(CCCl)CCCl)cc2)/C=C/C(=O)O1` yielded an IC50 (PC-3) of 18.5 µM, an IC50 (HL-60) of 9.31 µM and an IC50 (L02) of 17.3 µM. For the same molecule, the IC50 (Bel-7402) was 6.3 µM, the IC50 (Bel7402/5-FU) was 15.3 µM and the selectivity ratio [1] was 2.7.
Molecule `C[C@H]1CCC/C=C/[C@@H]2C[C@H](OC(=O)CCCc3ccc(N(CCCl)CCCl)cc3)C[C@H]2[C@H](OC(=O)CCCc2ccc(N(CCCl)CCCl)cc2)/C=C/C(=O)O1` has an IC50 (PC-3) of 20.4 µM, an IC50 (HL-60) of 67.4 µM and an IC50 (L02) of 19.5 µM. The IC50 (Bel-7402) was 7.25 µM, the IC50 (Bel7402/5-FU) was 15.6 µM and the selectivity ratio [1] was 2.7.
For `COC(=O)[C@H](Cc1ccc(N(CCCl)CCCl)cc1)NC(=O)CCC(=O)O`, the IC50 (PC-3) was > 80 µM, the IC50 (HL-60) was 6.02 µM and the IC50 (L02) was 32.9 µM. For the same molecule, the IC50 (Bel-7402) was 23.9 µM, the IC50 (Bel7402/5-FU) was > 80 µM and the selectivity ratio [1] was 1.37.
